HSF1 inhib: HSF1 inhibition. NIH3T3-HGL HSE-luciferase, MG132-induced, luminescence 8 h; active compounds read low. activity change, negative = inhibition, % at 7.5 µM (by protocol). 300,000 compounds, 0.77% hits. AID 2098;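 active = more than half of replicate wells show activity change below -50%, luminescence cut by over half; inconclusive = some wells, but at most half, below -50%; inactive = no replicate well below -50%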;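 also: luciferase reports HSF-1 transcriptional activity via heat shock element; 0% = median of DMSO wells and -100% = zero luminescence signal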
Tb hexokinase: T. brucei hexokinase 1 inhibition; recombinant TbHK1, G6PDH-coupled NADH A340; inhibition, % at 10 µM; 220,000 compounds, 0.11% hits; AID 1430;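 active = inhibition of 50% or more in the single-dose primary screen; inactive = inhibition below 50%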
Hsp70 act: switches on Hsp70 transcription; HeLa Hsp70 promoter luciferase reporter, luminescence; scaled: vehicle 0, proteasome-inhibitor control 100%; 200,000 compounds, 0.04% hits; activation, % at 10 µM; AID 1203;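 active = activation above the mean across all tested compounds plus 3 SD, cutoff set per campaign, cut at about 5.5% in these data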;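 also: 100% = MG132 at 30 µM as the positive control and 0% = DMSO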
HSP90 refold inh: inhibitors of HSP90 luciferase refolding in rabbit reticulocyte lysate; luciferase refolding luminescence, 3 h; AID 1789; inhibition, % at 5.6 µM; 290,000 compounds, 0.91% hits;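 active = inhibition above the screen-wide mean plus 3 SD, computed separately per campaign, cut at about 16% in these data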;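 also: 0% = DMSO wells and 100% = 60 µM geldanamycin wells; inhibitors lower the luminescence because luciferase stays unfolded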
HKDC1 inhibitor: HKDC1 (human) hexokinase inhibition | 340,000 compounds, 0.16% hits | AID 493160 | recombinant HKDC1, G6PDH/diaphorase resazurin coupled fluorescence | inhibition, % at 20 µM;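 active = inhibition above about 35% when tested at 20 µM, limit read from the data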;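 also: plate controls were DMSO wells with enzyme for no effect and DMSO wells lacking enzyme for full effect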
Target sequence (Q2TB90 whole entry, looked up): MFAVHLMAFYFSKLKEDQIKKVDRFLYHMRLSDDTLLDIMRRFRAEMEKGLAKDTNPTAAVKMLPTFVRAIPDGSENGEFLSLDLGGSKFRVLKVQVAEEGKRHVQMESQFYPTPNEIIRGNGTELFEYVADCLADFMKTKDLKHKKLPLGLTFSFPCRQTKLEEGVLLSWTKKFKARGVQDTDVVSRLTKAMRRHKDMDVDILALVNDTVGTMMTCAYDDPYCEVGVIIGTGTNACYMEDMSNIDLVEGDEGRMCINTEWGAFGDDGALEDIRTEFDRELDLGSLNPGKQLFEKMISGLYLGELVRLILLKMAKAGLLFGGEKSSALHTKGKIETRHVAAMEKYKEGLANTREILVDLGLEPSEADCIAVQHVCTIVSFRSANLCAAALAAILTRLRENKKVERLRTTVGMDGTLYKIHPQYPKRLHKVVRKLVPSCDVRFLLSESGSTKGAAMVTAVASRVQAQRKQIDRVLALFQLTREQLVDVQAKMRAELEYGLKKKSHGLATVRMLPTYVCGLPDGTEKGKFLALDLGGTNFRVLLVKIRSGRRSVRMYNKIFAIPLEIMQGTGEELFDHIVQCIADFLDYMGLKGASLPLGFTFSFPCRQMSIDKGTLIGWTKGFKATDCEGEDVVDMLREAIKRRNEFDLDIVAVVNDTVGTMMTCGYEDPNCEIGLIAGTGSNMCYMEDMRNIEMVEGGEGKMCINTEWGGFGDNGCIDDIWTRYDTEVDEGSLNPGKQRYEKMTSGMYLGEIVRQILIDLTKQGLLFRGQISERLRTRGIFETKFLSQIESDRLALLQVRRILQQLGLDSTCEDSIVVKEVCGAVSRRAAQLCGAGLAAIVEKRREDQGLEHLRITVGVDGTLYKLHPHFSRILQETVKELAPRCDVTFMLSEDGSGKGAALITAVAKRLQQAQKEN
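Material – in-house recombinant HK5 (HKDC1) enzyme · Quantity – HKDC1 at 5 µg/mL · Buffer or medium – pH 8.0 Tris buffer with 10 mM MgCl2 · Reagent – glucose with 1 mM ATP · Dosing – single 20 µM dose · Times – reaction time 90 min, room temperature, protected from light · Technique – resorufin fluorescence at 613 nm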
HSF1 activator: increases HSF-1 driven luciferase reporter signal. 300,000 compounds, 1.7% hits. NIH3T3-HGL HSF-1 luciferase reporter, MG132, 8 h; 100% = twice DMSO control signal. activation, % at 9 µM. AID 504408;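 active = mean replicate activation of at least 50% with a set share of replicates each reaching 50%; inconclusive = only one of those two conditions met; inactive = mean below 50% and too few replicates reaching it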;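 also: 0% = median of the neutral control wells and 100% = twice that signal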
HSP90 inh confirm: HSP90 inhibition, confirmation assay; shares compounds with HSP90 refold inh; rabbit reticulocyte lysate, luciferase refolding luminescence, 3 h; inhibition, % at 5.9 µM; 2,300 compounds, 64% hits; AID 1846; in the data active = inhibition above about 18%;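 also: 0% = vehicle wells and 100% = reference inhibitor wells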
luciferase ctr: counter-screen for HSP90 inhibitors: inhibitors of firefly luciferase; shares compounds with HSP90 refold inh; purified native firefly luciferase, luminescence; inhibition, % at 5.9 µM; 2,300 compounds, 48% hits;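 active = inhibition above the mean inhibition of all tested sample wells plus 3 SD, cut at about 10% in these data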;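 also: 0% = DMSO with luciferase and 100% = wells lacking luciferase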
Active calls of the source: *; ? = inconclusive; nt = no result given. A selection: hits, their analogues and other compounds. The true share with any hit is near 3.1%.

SMILES	HSF1 inhib	Tb hexokinase	Hsp70 act	HSP90 refold inh	HKDC1 inhibitor	HSF1 activator	HSP90 inh confirm	luciferase ctr
Cc1nn2c(=O)cc(CSCC(=O)Nc3ccccc3Cl)nc2s1	-1.2	nt	nt	3.0	-1.5	16.6	nt	nt
CC(=O)NC1C(=O)N=C(SCc2ccccc2)NC1=O (configuration not stated)	6.1	-4.5	-0.4	49.5*	-5.8	22.2	2.2	-4.7
Cc1nn(CC(=O)NC2(C)CCS(=O)(=O)C2)c(C)c1S(=O)(=O)N(C)C (configuration not stated)	nt	nt	nt	nt	-1.4	nt	nt	nt
Cc1cccc(/C(N)=N/OC(=O)c2ccc(Cl)cc2Cl)c1	6.4	29.0	0.2	21.4*	-13.2	0.7	37.4*	49.7*
CCCOc1ccc(CNC(=S)Nc2ccccc2)cc1Cl	-2.9	nt	nt	0.9	1.0	9.0	nt	nt
O=C(Nc1ccc(S(=O)(=O)Nc2nccs2)cc1)c1cccc(N2C(=O)c3ccccc3C2=O)c1	-5.3	-3.6	0.0	1.1	1.3	-9.1	nt	nt
Cc1cc(C)nc(Nc2nc3ccccc3s2)n1	13.9	3.5	0.2	-1.7	-4.1	14.0	nt	nt
CCn1c(Cn2nnc(-c3ccccc3)n2)nnc1SCC(=O)Nc1ccc(C(C)=O)cc1	20.6	-0.9	0.2	1.9	-7.6	12.6	nt	nt
COc1ccc(N/C(C)=C/C(=O)c2ccccc2)cc1	0.7	-3.8	-0.3	-4.2	-8.6	5.1	nt	nt
COc1ccc(NC(=O)/C(C#N)=C\c2ccc(-c3cccc(C(=O)O)c3C)o2)cc1	-0.7	nt	nt	31.8*	3.6	-2.8	28.1*	5.8
Cc1ccc(NC(=O)c2cnn(-c3ccccc3)c2C)cc1C	-7.6	nt	nt	43.8*	-2.6	-9.4	64.0*	58.5*
CC1(C)CC(NC(=O)COc2ccccc2Cl)CC(C)(C)N1	-65.2*	8.8	0.0	33.5*	-8.1	-68.2	37.4*	45.2*
COc1ccc(CN(CC2CCC(C(=O)O)CC2)C(=S)Nc2ccc(C)c(Cl)c2)cc1 (configuration not stated)	-17.1	-1.8	-0.2	3.5	-4.5	-14.4	nt	nt
Cc1ccc(/C(N)=N/OC(=O)c2ccc(C)cc2Cl)cc1	-63.5*	-6.7	0.5	27.7*	11.9	-70.4	60.2*	56.1*
O=C(NCC1CCCO1)C(c1ccncc1)N(Cc1cccs1)C(=O)Cn1nnc(-c2ccc(F)cc2)n1 (configuration not stated)	4.0	-6.2	-0.5	-1.2	-5.2	-2.1	nt	nt
Cc1cccc([C@@H]2[C@@H]3C(=O)N(Cc4ccccc4)C(=O)[C@@H]3[C@]3(Cc4ccc(Cl)cc4)C(=O)N(c4ccc(Br)cc4)C(=O)N23)c1	2.1	nt	nt	26.6*	6.0	-9.1	12.5	-7.1
Cc1ccc2oc(/N=C(\N)NC(=O)C3CC3)nc2c1	2.4	-11.1	nt	26.8*	2.0	20.8	47.8*	40.1*
CCOc1ccccc1N(CC(=O)NC1CCCC1)C(=O)CNC(=O)c1cccs1	2.9	nt	nt	1.1	-1.5	2.0	nt	nt
Cc1nc(NC(=O)c2cccc(Cl)c2)sc1C(=O)N1CCCCC1	-0.5	-14.3	0.1	34.2*	-7.5	-3.1	48.2*	-15.6
CC(C)(C)C(=O)Nc1ccc(/C=C/C(=O)c2ccco2)cc1	-24.5	nt	nt	26.2*	-0.1	-23.1	39.9*	49.9*
O=C(COC(=O)CSc1ccc(Cl)cc1)Nc1ccc2[nH]c(=O)[nH]c2c1	nt	nt	nt	nt	0.3	nt	nt	nt
COc1ccc(/C(C)=N/Nc2ccc(C(=O)O)cc2)c(OC)c1	-6.9	-1.4	-0.5	22.5*	-3.5	-7.1	12.5	18.5*
Cc1ccc(-c2cc(C(=O)N/N=C/c3ccco3)[nH]n2)cc1	2.0	-22.1	-0.2	22.1*	-7.4	-4.0	18.6*	24.5*
COc1ccc(NC(=O)CN(C)C(=O)CCCNC(=O)c2ccc(Cl)cc2)cc1	7.5	nt	nt	nt	-4.3	18.2	nt	nt
Cc1ccc(OCc2nnc(SCC(=O)O)n2-c2ccccc2)cc1	-4.5	nt	nt	nt	-0.3	3.2	nt	nt
SMILES	HSF1 inhib	Tb hexokinase	Hsp70 act	HSP90 refold inh	HKDC1 inhibitor	HSF1 activator	HSP90 inh confirm	luciferase ctr
Oc1ccc2ccccc2c1C=Nc1ccc(Cl)cn1	-2.2	-6.3	-0.1	9.7	20.6	-4.3	nt	nt
CCc1cc(C(=O)N2CCN(C(=O)c3ccccc3)CC2)sc1C	nt	nt	nt	nt	-6.6	nt	nt	nt
CCOc1ccc(OCc2ccc(C(=O)N3CCCCC3)o2)cc1	2.6	nt	nt	23.4*	2.5	-2.9	13.0	-25.6
CCCc1ccc(-c2ccc(-c3noc(-c4ccncc4)n3)cc2)nc1	-4.2	nt	nt	0.3	3.2	-0.2	nt	nt
CC(=NCc1ccco1)c1c(C)[nH]n(-c2nc3ccccc3s2)c1=O	nt	-2.0	0.0	31.6*	-2.7	nt	49.7*	16.5*
CN(C)S(=O)(=O)NC(=O)C1=C(N2CCCC2)COC1=O	nt	nt	nt	nt	-3.8	nt	nt	nt
O=C(c1ccc(NS(=O)(=O)c2cccc(F)c2)cc1)N1CCCCC1	-3.8	nt	nt	24.4*	-2.8	-7.9	-8.6	-11.3
CC1Sc2ccc(C(=O)OCc3ccccc3Cl)cc2NC1=O (configuration not stated)	6.2	nt	nt	nt	0.3	12.6	nt	nt
O=c1c2c(nc3cc(-c4cccc(Cl)c4)[nH]n13)CCC2	-2.7	0.9	-0.1	1.4	19.0	-2.5	nt	nt
Cc1ccc(-c2onc3ccc(C=O)cc23)cc1	-24.3	-15.5	-0.1	49.8*	5.1	-32.8	12.1	-23.6
COc1ccc(NC(=O)c2ccc(COCC(F)(F)C(F)F)cc2)cc1	-4.2	-4.8	-0.2	18.9*	7.1	11.1	-2.6	-7.6
O=C(Cn1ncc(Cl)c(Cl)c1=O)c1ccc2c(c1)OCCO2	nt	nt	nt	nt	10.5	nt	nt	nt
CC(C)NC(=O)c1onc(CSc2ccc(F)cc2)c1C(=O)NC(C)C	15.5	nt	nt	nt	-1.8	-6.1	nt	nt
Cc1cn2c(=O)c(C(=O)NCc3ccc4c(c3)OCO4)cnc2s1	10.3	nt	nt	nt	-0.4	2.3	nt	nt
CCOC(=O)C1=C(COC(=O)C2CC(=O)N(c3ccc(C)cc3)C2)NC(=O)NC1C (configuration not stated)	-1.3	nt	nt	nt	-1.9	18.6	nt	nt
CCCCn1c(N)c(N(CC(C)C)C(=O)CCCc2nc3ccccc3c(=O)[nH]2)c(=O)[nH]c1=O	-9.6	nt	nt	nt	6.1	-20.2	nt	nt
Cc1nn(CC(=O)c2ccccc2Cl)c(C)c1[N+](=O)[O-]	-32.4	-5.4	0.4	21.6*	-1.6	-36.5	33.3*	27.9*
O=C(COc1ccccc1)NC1CCCCCCC1	-6.6	nt	nt	3.0	-1.7	-10.2	nt	nt
CCC(=O)Nc1cc2nn(-c3ccc(C)cc3)nc2cc1C	-61.9*	-12.4	-0.1	51.4*	9.8	-67.0	75.5*	66.8*
CCOC(=O)/C=C1\SCC(=O)N1CC(=O)Nc1cc(S(=O)(=O)N(C)C)ccc1C	nt	nt	nt	nt	-9.2	nt	nt	nt
CCOc1ccc(-c2nc(CN(Cc3ccccc3)C[C@@H]3CCC(=O)N3)c(C)o2)cc1	-6.5	-2.5	-0.3	22.7*	-5.5	-7.9	41.3*	-4.8

Screens deposited in PubChem by several laboratories.
